{"source": "ChEMBL document CHEMBL1649261", "about": "“Pharmacodynamic profile of tigecycline against methicillin-resistant Staphylococcus aureus in an experimental pneumonia model” (Antimicrob Agents Chemother, 2009)", "key": {"Staphylococcus aureus [1]": {"test_system": "Staphylococcus aureus", "test": "Antibacterial activity against community-acquired methicillin-resistant Staphylococcus aureus 144 by microdilution method", "type": "functional", "outline": "(§1)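 Tigecycline MIC measured in triplicate by broth microdilution following CLSI guidelines. Isolates were stored at −80°C in skim milk and subcultured twice on blood agar before testing.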"}, "[2]": {"test": "Ratio of fAUC to MIC in hospital-acquired methicillin-resistant Staphylococcus aureus 56-infected BALB/c mouse at 80% maximal effective concentration", "type": "functional", "outline": "(§2)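 Neutropenic BALB/c mice (cyclophosphamide 250 and 100 mg/kg i.p., 4 and 1 days before infection) were infected by oral inhalation of 0.05 ml inoculum in 3% mucin under isoflurane. Subcutaneous tigecycline (1.56–150 mg/kg/day, single or 2–3 divided doses, saline vehicle) was started 6 h post-infection. At 24 h lungs were homogenized and plated; change in log10 CFU was taken versus 0-h controls.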"}, "[3]": {"test": "Half life in BALB/c mouse infected with Staphylococcus aureus at 50 mg/kg, sc administered as single dose", "type": "ADME, organism-based", "design": "dose 50 mg/kg, route subcutaneous", "conditions": "in vivo", "outline": "(§3)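 Neutropenic BALB/c mice (cyclophosphamide ip 250 and 100 mg/kg, days −4 and −1) with S. aureus pneumonia from oral instillation of 0.05 ml of a 3% mucin suspension received a single 0.2-ml sc dose in normal saline. Serum was taken at 0.25, 0.5, 1, 1.5, 2, 4, 6 and 8 h, six mice per time point. Drug was measured by validated HPLC.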"}, "[4]": {"test": "Ratio of fAUC to MIC in community-acquired methicillin-resistant Staphylococcus aureus 144-infected BALB/c mouse at bacteriostatic concentration", "type": "functional", "outline": "as §2"}, "Staphylococcus aureus [5]": {"test_system": "Staphylococcus aureus", "test": "Antibacterial activity against community-acquired methicillin-resistant Staphylococcus aureus 156 by microdilution method", "type": "functional", "outline": "as §1"}, "Mus musculus [6]": {"test_system": "Mus musculus", "test": "Volume of distribution in BALB/c mouse infected with Staphylococcus aureus at 6.25 mg/kg, sc administered as single dose", "type": "ADME, organism-based", "design": "dose 6.25 mg/kg, route subcutaneous", "conditions": "in vivo", "outline": "as §3"}, "[7]": {"test": "Ratio of fAUC to MIC in community-acquired methicillin-resistant Staphylococcus aureus 156-infected BALB/c mouse at bacteriostatic concentration", "type": "functional", "outline": "as §2"}, "[8]": {"test": "AUC (0 to 8 hrs) in Staphylococcus aureus-infected BALB/c mouse epithelial lining fluid at 50 mg/kg, sc administered as single dose", "type": "ADME, organism-based", "design": "time < 8 hr, dose 50 mg/kg, route subcutaneous", "outline": "(§4)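 Infected neutropenic BALB/c mice received a single sc dose in saline. Normal-saline bronchoalveolar lavage was done at 0.25, 1, 4 and 8 h, six mice per time. HPLC drug levels in lavage were converted to epithelial lining fluid concentrations with the serum/BAL urea ratio. AUC0-8 was calculated by the trapezoidal rule, and ELF drug was taken as free drug.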"}, "[9]": {"test": "Ratio of fAUC (0 to 8 hrs) in epithelial lining fluid to plasma of Staphylococcus aureus-infected BALB/c mouse at 12.5 mg/kg, sc administered as single dose", "type": "ADME, organism-based", "design": "dose 12.5 mg/kg, route subcutaneous", "outline": "(§5)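 Neutropenic BALB/c mice (cyclophosphamide ip 250 and 100 mg/kg, 4 d and 1 d pre-inoculation) infected orally with S. aureus in 3% mucin. Single 0.2-ml sc dose in normal saline; six mice per time point. Serum sampled 0.25–8 h, BAL at 0.25, 1, 4, 8 h; HPLC; ELF by urea correction. Trapezoidal AUC0-8; serum corrected for ultrafiltration protein binding, BAL drug assumed free.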"}, "Mus musculus [10]": {"test_system": "Mus musculus", "test": "Volume of distribution in BALB/c mouse infected with Staphylococcus aureus at 12.5 mg/kg, sc administered as single dose", "type": "ADME, organism-based", "design": "dose 12.5 mg/kg, route subcutaneous", "conditions": "in vivo", "outline": "as §3"}, "[11]": {"test": "Ratio of fAUC to MIC in community-acquired methicillin-resistant Staphylococcus aureus 144-infected BALB/c mouse at […] maximal effective concentration", "type": "functional", "outline": "as §2"}, "[12]": {"test": "Ratio of fAUC to MIC in community-acquired methicillin-resistant Staphylococcus aureus 147-infected BALB/c mouse at bacteriostatic concentration", "type": "functional", "outline": "as §2"}, "[13]": {"test": "Ratio of fAUC (0 to 8 hrs) in epithelial lining fluid to plasma of Staphylococcus aureus-infected BALB/c mouse at 50 mg/kg, sc administered as single dose", "type": "ADME, organism-based", "design": "dose 50 mg/kg, route subcutaneous", "outline": "as §5"}, "[14]": {"test": "Ratio of fAUC to MIC in community-acquired methicillin-resistant Staphylococcus aureus 156-infected BALB/c mouse at 80% maximal effective concentration", "type": "functional", "outline": "as §2"}, "Staphylococcus aureus [15]": {"test_system": "Staphylococcus aureus", "test": "Antibacterial activity against community-acquired methicillin-resistant Staphylococcus aureus 147 by microdilution method", "type": "functional", "outline": "as §1"}, "[16]": {"test": "Cmax in BALB/c mouse infected with Staphylococcus aureus at 6.25 mg/kg, sc administered as single dose", "type": "ADME, organism-based", "design": "dose 6.25 mg/kg, route subcutaneous", "conditions": "in vivo", "outline": "as §3"}, "[17]": {"test": "AUC (0 to 8 hrs) in Staphylococcus aureus-infected BALB/c mouse epithelial lining fluid at 12.5 mg/kg, sc administered as single dose", "type": "ADME, organism-based", "design": "time < 8 hr, dose 12.5 mg/kg, route subcutaneous", "outline": "as §4"}, "[18]": {"test": "Ratio of fAUC to MIC in methicillin-susceptible Staphylococcus aureus ATCC 29213-infected BALB/c mouse at […] maximal effective concentration", "type": "functional", "outline": "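Mice were neutropenic and infected by lung instillation with ATCC 29213, with the MIC set by CLSI broth microdilution in triplicate. Sc treatment started 6 h post-inoculation at 1.56–150 mg/kg/day, given as one, two or three doses. Lung CFU at 24 h were compared with 0-h controls. Change in log10 CFU was fitted against protein-binding-corrected fAUC/MIC with a sigmoid Emax model.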"}, "[19]": {"test": "AUC (0 to 24 hrs) in BALB/c mouse infected with Staphylococcus aureus at 50 mg/kg, sc administered as single dose", "type": "ADME, organism-based", "design": "time < 24 hr, dose 50 mg/kg, route subcutaneous", "conditions": "plasma", "outline": "as §3"}, "[20]": {"test": "Protein binding in Staphylococcus aureus-infected BALB/c mouse serum at 50 mg/kg, sc administered as single dose", "type": "ADME, organism-based", "design": "dose 50 mg/kg, route subcutaneous", "conditions": "read-out: PB (converted)", "outline": "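Ultrafiltration was run in triplicate with 30,000-MW cutoff devices. Drug was diluted into fresh mouse serum to final 1.5, 3, 6 and 15 μg/ml, held at 37°C for 10 min with shaking, and centrifuged at 1,000 × g for 45 min at 10°C. Binding was calculated as (S − SUF)/S × 100 for each concentration, each matched to a dose by its peak serum level.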"}, "[21]": {"test": "Ratio of fAUC (0 to 8 hrs) in epithelial lining fluid to plasma of Staphylococcus aureus-infected BALB/c mouse at 25 mg/kg, sc administered as single dose", "type": "ADME, organism-based", "design": "dose 25 mg/kg, route subcutaneous", "outline": "as §5"}, "[22]": {"test": "AUC (0 to 24 hrs) in BALB/c mouse infected with Staphylococcus aureus at 12.5 mg/kg, sc administered as single dose", "type": "ADME, organism-based", "design": "time < 24 hr, dose 12.5 mg/kg, route subcutaneous", "conditions": "plasma", "outline": "as §3"}, "[23]": {"test": "Half life in BALB/c mouse infected with Staphylococcus aureus at 12.5 mg/kg, sc administered as single dose", "type": "ADME, organism-based", "design": "dose 12.5 mg/kg, route subcutaneous", "conditions": "in vivo", "outline": "as §3"}, "[24]": {"test": "Half life in BALB/c mouse infected with Staphylococcus aureus at 6.25 mg/kg, sc administered as single dose", "type": "ADME, organism-based", "design": "dose 6.25 mg/kg, route subcutaneous", "conditions": "in vivo", "outline": "as §3"}, "Staphylococcus aureus [25]": {"test_system": "Staphylococcus aureus", "test": "Antibacterial activity against hospital-acquired methicillin-resistant Staphylococcus aureus 56 by microdilution method", "type": "functional", "outline": "as §1"}, "[26]": {"test": "Ratio of fAUC to MIC in hospital-acquired methicillin-resistant Staphylococcus aureus 152-infected BALB/c mouse at 80% maximal effective concentration", "type": "functional", "outline": "as §2"}, "[27]": {"test": "Ratio of fAUC to MIC in community-acquired methicillin-resistant Staphylococcus aureus 156-infected BALB/c mouse at […] maximal effective concentration", "type": "functional", "outline": "as §2"}}, "data": [{"smiles": "CN(C)c1cc(NC(=O)CNC(C)(C)C)c(O)c2c1C[C@H]1C[C@H]3[C@H](N(C)C)C(O)=C(C(N)=O)C(=O)[C@@]3(O)C(O)=C1C2=O", "note": "[TIGECYCLINE]", "values": [{"measurement": "MIC", "setting": "Staphylococcus aureus [1]", "result": 0.25, "unit": "µg/mL"}, {"measurement": "fAUC/MIC", "setting": "[2]", "result": 2.11}, {"measurement": "half-life", "setting": "[3]", "result": 11.5, "unit": "h"}, {"measurement": "fAUC/MIC", "setting": "[4]", "result": 2.17}, {"measurement": "MIC", "setting": "Staphylococcus aureus [5]", "result": 0.125, "unit": "µg/mL"}, {"measurement": "Vd", "setting": "Mus musculus [6]", "result": 3.44, "unit": "L/kg"}, {"measurement": "fAUC/MIC", "setting": "[7]", "result": 4.18}, {"measurement": "AUC(0-t) at 8 h", "setting": "[8]", "result": 41900, "unit": "ng·h/mL"}, {"measurement": "Kp uu", "setting": "[9]", "result": 7.02}, {"measurement": "Vd", "setting": "Mus musculus [10]", "result": 3.62, "unit": "L/kg"}, {"measurement": "fAUC/MIC", "setting": "[11]", "result": 2.29}, {"measurement": "fAUC/MIC", "setting": "[12]", "result": 0.41}, {"measurement": "Kp uu", "setting": "[13]", "result": 23.9}, {"measurement": "fAUC/MIC", "setting": "[14]", "result": 5.22}, {"measurement": "MIC", "setting": "Staphylococcus aureus [15]", "result": 0.25, "unit": "µg/mL"}, {"measurement": "Cmax", "setting": "[16]", "result": 1570, "unit": "ng/mL"}, {"measurement": "AUC(0-t) at 8 h", "setting": "[17]", "result": 11000, "unit": "ng·h/mL"}, {"measurement": "fAUC/MIC", "setting": "[18]", "result": 2.33}, {"measurement": "AUC(0-t) at 24 h", "setting": "[19]", "result": 72500, "unit": "ng·h/mL"}, {"measurement": "fraction unbound", "setting": "[20]", "result": 0.041}, {"measurement": "Kp uu", "setting": "[21]", "result": 15.1}, {"measurement": "AUC(0-t) at 24 h", "setting": "[22]", "result": 16500, "unit": "ng·h/mL"}, {"measurement": "half-life", "setting": "[23]", "result": 7.13, "unit": "h"}, {"measurement": "half-life", "setting": "[24]", "result": 12.4, "unit": "h"}, {"measurement": "MIC", "setting": "Staphylococcus aureus [25]", "result": 0.5, "unit": "µg/mL"}, {"measurement": "fAUC/MIC", "setting": "[26]", "result": 2.48}, {"measurement": "fAUC/MIC", "setting": "[27]", "result": 3.91}]}]}
